Laboratory results published in ChEMBL document CHEMBL3526132, “In vitro metabolism of BIIB021, an inhibitor of heat shock protein 90, in liver microsomes and hepatocytes of rats, dogs, and humans and recombinant human cytochrome P450 isoforms” (Drug Metab Dispos, 2012).

How the values were obtained:
Liver microsome [1] = experiment: Drug level in human liver microsomes treated with [14C]BIIB021 at 10 uM […] by LC-RAM-MS analysis in presence of anti-CYP2C19 monoclonal antibody; format: ADME; conditions: 1.5 h
Liver microsome [2] = experiment: Drug level in human liver microsomes treated with [14C]BIIB021 at 10 uM […] by LC-RAM-MS analysis in presence of anti-CYP1A2 monoclonal antibody; format: ADME; conditions: 1.5 h
Liver microsome [3] = experiment: Drug level in human liver microsomes treated with [14C]BIIB021 at 10 uM after 90 mins by LC-RAM-MS analysis in presence of anti-CYP2B6 monoclonal antibody; format: ADME; conditions: 1.5 h
Liver microsome [4] = experiment: Drug level in human liver microsomes treated with [14C]BIIB021 at 10 uM after 90 mins by LC-RAM-MS analysis in presence of anti-CYP3A4 monoclonal antibody; format: ADME; conditions: 1.5 h
Liver microsome [5] = experiment: Drug level in human liver microsomes treated with [14C]BIIB021 at 10 uM after 90 mins by LC-RAM-MS analysis in presence of anti-CYP2D6 monoclonal antibody; format: ADME; conditions: 1.5 h
Liver microsome [6] = experiment: Drug level in human liver microsomes treated with [14C]BIIB021 at 10 uM after 90 mins by LC-RAM-MS analysis in presence of anti-CYP2A6 monoclonal antibody; format: ADME; conditions: 1.5 h
Liver microsome [7] = experiment: Drug level in human liver microsomes treated with [14C]BIIB021 at 10 uM […] by LC-RAM-MS analysis in presence of anti-CYP2E1 monoclonal antibody; format: ADME; conditions: 1.5 h
Liver microsome [8] = experiment: Drug metabolism in human liver microsomes assessed as CF2246 metabolite formation at 10 uM […] by LC-RAM-MS analysis in presence of anti-CYP1A2 monoclonal antibody; format: ADME
Method in brief: (§1)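 All components except substrate and NADPH were preincubated 15 min on ice, then 5 min at 37°C. Substrate and NADPH were added and incubated 60 min at 37°C. Incubations without antibody served as positive controls.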

[9] = Drug metabolism in human liver cytosol assessed as CF2483 metabolite formation at 10 uM after 30 mins by LC-RAM-MS analysis in presence of aldehyde oxidase inhibitor raloxifene; format: ADME; conditions: 0.5 h
Method in brief: (§2)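 Human liver cytosol (1 mg/mL protein) incubated with 10 µM [14C]BIIB021 (0.5 µCi/mL) in 100 mM phosphate buffer, pH 7.4, for 30 min. Reaction quenched with ice-cold acetonitrile, then centrifuged 10 min at 4°C, and supernatant analysed by LC-MS. Where used, inhibitors (isovanillin 100 µM, menadione 100 µM, allopurinol 100 µM, raloxifene 50 µM) were preincubated in cytosol 10 min at 37°C before substrate addition.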

CYP3A4 = CYP3A4 (Homo sapiens, UniProt P08684); experiment: Drug metabolism assessed as unchanged drug level in baculovirus-infected Sf9 cell microsomes expressing human recombinant CYP3A4 at 10 uM after 30 mins by LC-RAM-MS analysis; format: ADME; conditions: read-out: Drug metabolism
Method in brief: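 Microsomes from baculovirus-infected Sf9 cells expressing recombinant human CYP3A4 with CYP450 reductase (50 pmol/mL) incubated in duplicate with 10 µM [14C]BIIB021 (0.5 µCi/mL) in 100 mM potassium phosphate pH 7.4. Reaction started with 1 mM NADPH (final), run 30 min at 37°C with gentle shaking, stopped with ice-cold acetonitrile containing 0.1% formic acid, centrifuged, and supernatant analysed by LC-MS.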

Liver microsome [10] = experiment: Drug metabolism in human liver microsomes assessed as CF3785 metabolite formation at 10 uM […] by LC-RAM-MS analysis in presence of anti-CYP2D6 monoclonal antibody; format: ADME; method in brief: as §1
Liver microsome [11] = experiment: Drug metabolism in human liver microsomes assessed as CF3785 metabolite formation at 10 uM […] by LC-RAM-MS analysis in presence of anti-CYP2E1 monoclonal antibody; format: ADME; method in brief: as §1
Liver microsome [12] = experiment: Drug metabolism in human liver microsomes assessed as CF2246 metabolite formation at 10 uM […] by LC-RAM-MS analysis in presence of anti-CYP2C19 monoclonal antibody; format: ADME; method in brief: as §1
Liver microsome [13] = experiment: Drug metabolism in human liver microsomes assessed as CF2246 metabolite formation at 10 uM after […] by LC-RAM-MS analysis in presence of anti-CYP2D6 monoclonal antibody; format: ADME; method in brief: as §1
Liver microsome [14] = experiment: Drug metabolism in human liver microsomes assessed as CF3785 metabolite formation at 10 uM […] by LC-RAM-MS analysis in presence of anti-CYP1A2 monoclonal antibody; format: ADME; method in brief: as §1
Liver microsome [15] = experiment: Drug metabolism in human liver microsomes assessed as CF2246 metabolite formation at 10 uM after […] by LC-RAM-MS analysis in presence of anti-CYP3A4 monoclonal antibody; format: ADME; method in brief: as §1
Liver microsome [16] = experiment: Drug metabolism in human liver microsomes assessed as CF3785 metabolite formation at 10 uM […] by LC-RAM-MS analysis in presence of anti-CYP2A6 monoclonal antibody; format: ADME; method in brief: as §1
Liver microsome [17] = experiment: Drug metabolism in human liver microsomes assessed as CF2246 metabolite formation at 10 uM after […] by LC-RAM-MS analysis in presence of anti-CYP2A6 monoclonal antibody; format: ADME; method in brief: as §1
Liver microsome [18] = experiment: Drug metabolism in human liver microsomes assessed as CF2246 metabolite formation at 10 uM after […] by LC-RAM-MS analysis in presence of anti-CYP2E1 monoclonal antibody; format: ADME; method in brief: as §1
[19] = Drug metabolism in human liver cytosol assessed as CF2483 metabolite formation at 10 uM after 30 mins by LC-RAM-MS analysis; format: ADME, tissue-based; conditions: 0.5 h; method in brief: as §2
Liver microsome [20] = experiment: Drug metabolism in human liver microsomes assessed as CF2246 metabolite formation at 10 uM […] by LC-RAM-MS analysis in presence of anti-CYP2B6 monoclonal antibody; format: ADME; method in brief: as §1
[21] = Drug metabolism in human liver cytosol assessed as CF2483 metabolite formation at 10 uM after 30 mins by LC-RAM-MS analysis in presence of xanthine oxidase inhibitor allopurinol; format: ADME; conditions: 0.5 h; method in brief: as §2
[22] = Drug metabolism in human liver cytosol assessed as CF2483 metabolite formation at 10 uM after 30 mins by LC-RAM-MS analysis in presence of aldehyde oxidase inhibitor menadione; format: ADME; conditions: 0.5 h; method in brief: as §2
[23] = Drug metabolism in human liver cytosol assessed as CF2483 metabolite formation at 10 uM after 30 mins by LC-RAM-MS analysis in presence of aldehyde oxidase inhibitor isovanillin; format: ADME; conditions: 0.5 h; method in brief: as §2
Liver microsome [24] = experiment: Drug metabolism in human liver microsomes assessed as CF3785 metabolite formation at 10 uM […] by LC-RAM-MS analysis in presence of anti-CYP2B6 monoclonal antibody; format: ADME; method in brief: as §1
[25] = Drug level in human liver cytosol treated with [14C]BIIB021 at 10 uM after 30 mins by LC-RAM-MS analysis; format: ADME, tissue-based; conditions: 0.5 h; method in brief: as §2
[26] = Drug level in human liver cytosol treated with [14C]BIIB021 at 10 uM after 30 mins by LC-RAM-MS analysis in presence of xanthine oxidase inhibitor allopurinol; format: ADME, tissue-based; conditions: 0.5 h; method in brief: as §2

Sequence of CYP3A4 (P08684 whole entry): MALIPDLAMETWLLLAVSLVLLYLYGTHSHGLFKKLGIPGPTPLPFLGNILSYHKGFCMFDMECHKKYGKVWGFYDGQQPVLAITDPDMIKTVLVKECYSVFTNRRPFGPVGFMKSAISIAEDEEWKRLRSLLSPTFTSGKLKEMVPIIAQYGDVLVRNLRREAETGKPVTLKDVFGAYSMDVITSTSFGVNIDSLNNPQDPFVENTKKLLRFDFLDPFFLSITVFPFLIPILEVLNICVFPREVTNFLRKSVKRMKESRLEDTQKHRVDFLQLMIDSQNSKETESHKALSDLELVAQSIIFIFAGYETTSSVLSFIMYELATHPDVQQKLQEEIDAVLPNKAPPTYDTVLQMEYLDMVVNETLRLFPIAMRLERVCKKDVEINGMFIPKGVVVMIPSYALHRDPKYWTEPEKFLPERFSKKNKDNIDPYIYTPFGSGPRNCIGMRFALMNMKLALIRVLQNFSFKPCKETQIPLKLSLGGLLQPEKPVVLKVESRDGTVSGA

With `Cc1cnc(Cn2cnc3c(Cl)nc(N)nc32)c(C)c1O` the Drug metabolism (Liver microsome [1]) was “metabolite_detected”, the Drug metabolism (Liver microsome [2]) was “metabolite_detected” and the Drug metabolism (Liver microsome [3]) was “metabolite_detected”. For the same compound, the Drug metabolism (Liver microsome [4]) was “metabolite_detected”, the Drug metabolism (Liver microsome [5]) was “metabolite_detected” and the Drug metabolism (Liver microsome [6]) was “metabolite_detected”. For the same compound, the Drug metabolism (Liver microsome [7]) was “metabolite_detected”.
With `COc1c(CO)cnc(Cn2cnc3c(Cl)nc(N)nc32)c1C` the Drug metabolism (Liver microsome [2]) was “metabolite_detected”, the Drug metabolism (Liver microsome [3]) was “metabolite_detected” and the Drug metabolism (Liver microsome [5]) was “metabolite_detected”. The Drug metabolism (Liver microsome [6]) was “metabolite_detected” and the Drug metabolism (Liver microsome [7]) was “metabolite_detected”.
In the case of `COc1c(C)cnc(Cn2[14cH]nc3c(Cl)nc(N)nc32)c1C`, the Drug metabolism (Liver microsome [8]) is reported as “metabolite_detected”, the Drug metabolism [9] is reported as “metabolite_not_detected” and the remaining at 0.5 h, 10 µM (CYP3A4) is reported as 70%. The Drug metabolism (Liver microsome [10]) was “metabolite_detected”, the Drug metabolism (Liver microsome [11]) was “metabolite_detected” and the Drug metabolism (Liver microsome [12]) was “metabolite_detected”. For the same compound, the Drug metabolism (Liver microsome [13]) was “metabolite_detected”, the Drug metabolism (Liver microsome [14]) was “metabolite_detected” and the Drug metabolism (Liver microsome [15]) was “metabolite_detected”. For the same compound, the Drug metabolism (Liver microsome [16]) was “metabolite_detected”, the Drug metabolism (Liver microsome [17]) was “metabolite_detected” and the Drug metabolism (Liver microsome [18]) was “metabolite_detected”. For the same compound, the Drug metabolism [19] was “metabolite_detected”, the Drug metabolism (Liver microsome [20]) was “metabolite_detected” and the Drug metabolism [21] was “metabolite_detected”. For the same compound, the Drug metabolism [22] was “metabolite_not_detected”, the Drug metabolism [23] was “metabolite_not_detected” and the Drug metabolism (Liver microsome [24]) was “metabolite_detected”.
In the case of `COc1c(C)cnc(Cn2c(O)nc3c(Cl)nc(N)nc32)c1C`, the Drug metabolism [25] is reported as “metabolite_detected” and the Drug metabolism [26] is reported as “metabolite_detected”.
